Measured values published in ChEMBL document CHEMBL1132721, “Cyclobutane quisqualic acid analogues as selective mGluR5a metabotropic glutamic acid receptor ligands” (J Med Chem, 1999).

Key:
[1] = species: Rattus norvegicus; test: Inhibition of the sensitization of CA1 pyramidal neurons to depolarization by L-AP6 by the compound at a concentration of 16 uM after 4 minutes; assay type: functional, organism-based; details: Pyramidal neuron
How it was run: (§1)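 Rat hippocampal slices. Sensitization of CA1 neurons to phosphonate depolarization was measured in the QUIS-effect slice assay.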

[2] = species: Rattus norvegicus; test: Inhibition of the sensitization of CA1 pyramidal neurons to depolarization by L-AP6 by the compound at a concentration of 16 uM before 4 minutes; assay type: functional, organism-based; details: Pyramidal neuron; how it was run: as §1
[3] = species: Rattus norvegicus; test: Inhibition of the sensitization of CA1 pyramidal neurons to depolarization by L-AP6 after reversal with L-alpha-AA by the compound at a concentration of 16 uM after 4 minutes; assay type: functional, organism-based; details: Pyramidal neuron
How it was run: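 Rat hippocampal slices. The sensitization was reversed by treating the slices with 2 mM L-α-aminoadipic acid for 10 min.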

[4] = species: Rattus norvegicus; test: Inhibition of the sensitization of CA1 pyramidal neurons to depolarization by L-AP6 by the compound at a concentration of 200 uM after 20 minutes; assay type: functional, organism-based; details: Pyramidal neuron
[5] = molecular target: T1, Glutamate receptor ionotropic, AMPA (Rattus norvegicus, UniProt P19490+P19491+P19492+P19493); test: Inhibition of Ionotropic glutamate receptor AMPA mediated depolarization by the compound at a concentration of 200 uM after 20 minutes in rat
[6] = species: Rattus norvegicus; test: Inhibition of the sensitization of CA1 pyramidal neurons to depolarization by L-AP6 after reversal with L-alpha-AA; assay type: functional, organism-based; details: Pyramidal neuron
[7] = species: Rattus norvegicus; test: Inhibition of the sensitization of CA1 pyramidal neurons to depolarization by L-AP6 by the compound at a concentration of 200 uM before 20 minutes; assay type: functional, organism-based; details: Pyramidal neuron
[8] = molecular target: Metabotropic glutamate receptor 5 (Homo sapiens, UniProt P41594); test: Compound was tested for the stimulation of Phosphoinositide (PI) hydrolysis in BHK cells expressing mGluR5a receptor; assay type: functional, cell-based
How it was run: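 BHK570 cells stably expressing mGluR5a, kept under 2 μM methotrexate selection in DMEM with 5% heat-inactivated FBS, 2 mM glutamine and 5% CO2. Grown to 60–90% confluence, then labelled 16–20 h with 1 μCi/mL [3H]-myo-inositol. PI hydrolysis was measured by the Thomsen method and normalized to 100 000 DPM of total incorporated label. Mean ± SEM of 3–6 experiments; EC50 from concentration–response curves.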

[9] = species: Rattus norvegicus; test: Compound was tested for the stimulation of Phosphoinositide (PI) hydrolysis in rat hippocampus; assay type: functional, organism-based
How it was run: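 Slices of neonatal (6–11-day-old) Sprague–Dawley rat hippocampus, labelled with [3H]-myo-inositol. Inositol phosphate accumulation was expressed per 100 000 DPM of total incorporated radiolabel (lipid plus soluble IP fraction) under basal conditions. Concentration–response data were fit with Hill coefficient 1. Mean ± SEM of four experiments.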

[10] = species: Rattus norvegicus; test: Inhibition of the sensitization of CA1 pyramidal neurons to depolarization by L-AP6 by the compound at a concentration of 400 uM before 20 minutes; assay type: functional, organism-based; details: Pyramidal neuron
[11] = species: Rattus norvegicus; test: Inhibition of the sensitization of CA1 pyramidal neurons to depolarization by L-AP6 by the compound at a concentration of 400 uM after 20 minutes; assay type: functional, organism-based; details: Pyramidal neuron
[12] = molecular target: T1, Glutamate receptor ionotropic, AMPA; test: Inhibition of Ionotropic glutamate receptor AMPA mediated depolarization by the compound at a concentration of 400 uM after 20 minutes in rat

Chain of Metabotropic glutamate receptor 5 (P41594 whole entry): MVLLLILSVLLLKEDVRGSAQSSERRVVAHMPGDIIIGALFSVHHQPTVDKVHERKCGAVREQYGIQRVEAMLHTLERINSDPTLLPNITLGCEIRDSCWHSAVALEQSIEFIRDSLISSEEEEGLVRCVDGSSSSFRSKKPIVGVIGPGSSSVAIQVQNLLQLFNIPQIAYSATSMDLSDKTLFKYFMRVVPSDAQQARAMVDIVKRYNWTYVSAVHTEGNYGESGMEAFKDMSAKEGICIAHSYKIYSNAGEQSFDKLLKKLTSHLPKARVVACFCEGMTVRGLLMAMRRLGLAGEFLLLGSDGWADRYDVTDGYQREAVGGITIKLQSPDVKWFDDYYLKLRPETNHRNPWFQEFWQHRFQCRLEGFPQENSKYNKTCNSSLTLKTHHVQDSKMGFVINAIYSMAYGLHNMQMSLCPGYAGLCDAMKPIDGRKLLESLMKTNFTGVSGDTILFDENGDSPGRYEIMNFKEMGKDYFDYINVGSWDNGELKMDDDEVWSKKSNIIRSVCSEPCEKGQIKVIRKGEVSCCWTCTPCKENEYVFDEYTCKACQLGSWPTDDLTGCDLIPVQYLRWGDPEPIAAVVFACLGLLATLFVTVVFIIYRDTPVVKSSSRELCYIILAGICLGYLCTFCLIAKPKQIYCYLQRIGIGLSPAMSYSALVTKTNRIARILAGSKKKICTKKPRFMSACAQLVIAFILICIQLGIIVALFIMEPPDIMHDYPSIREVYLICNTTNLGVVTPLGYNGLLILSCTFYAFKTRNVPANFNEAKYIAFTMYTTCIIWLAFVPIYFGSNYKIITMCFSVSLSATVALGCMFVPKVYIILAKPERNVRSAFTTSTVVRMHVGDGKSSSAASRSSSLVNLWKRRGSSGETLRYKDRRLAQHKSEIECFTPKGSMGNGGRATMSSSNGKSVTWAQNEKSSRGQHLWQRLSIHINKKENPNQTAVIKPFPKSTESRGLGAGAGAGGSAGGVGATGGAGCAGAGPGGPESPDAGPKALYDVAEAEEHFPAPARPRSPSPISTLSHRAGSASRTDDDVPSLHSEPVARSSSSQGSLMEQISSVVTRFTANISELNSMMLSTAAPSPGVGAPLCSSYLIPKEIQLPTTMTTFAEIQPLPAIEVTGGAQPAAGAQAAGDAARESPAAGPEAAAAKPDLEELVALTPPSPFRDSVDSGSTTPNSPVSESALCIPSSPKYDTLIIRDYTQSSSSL

Structure (SMILES)	IC50 [1]	IC50 [2]	IC50 [3]	IC50 [4]	IC50 [5]	IC50 [6]	IC50 [7]	EC50 [8]	EC50 [9]	IC50 [10]	IC50 [11]	IC50 [12]
N[C@@H](Cn1oc(=O)[nH]c1=O)C(=O)O [QUISQUALATE]	40 µM	> 10000 µM	1900 µM	–	–	–	–	–	–	–	–	–
N[C@]1(C(=O)O)C[C@H](n2oc(=O)[nH]c2=O)C1	–	–	–	7000 µM	69 µM	> 10000 µM	> 10000 µM	11 µM	18 µM	–	–	–
N[C@]1(C(=O)O)C[C@@H](n2oc(=O)[nH]c2=O)C1	–	–	–	–	–	–	–	49 µM	53 µM	> 10000 µM	> 10000 µM	390 µM
